# In ChEMBL document CHEMBL2034960, “Bryonolic acid transcriptional control of anti-inflammatory and antioxidant genes in macrophages in vitro and in vivo” (J Nat Prod, 2012):
# Activity calls are given as the source filed them. The rule behind the calls is not given here.
# What was measured:
# [1] = molecular target: T1, Nuclear factor erythroid 2-related factor 2 (Mus musculus) (UniProt Q60795); experiment: Induction of Nrf2-mediated GR mRNA expression in mouse RAW264.7 cells at 100 uM after 24 hrs by quantitative RT-PCR analysis relative to control; type: cell-based
# T1 sequence (whole entry): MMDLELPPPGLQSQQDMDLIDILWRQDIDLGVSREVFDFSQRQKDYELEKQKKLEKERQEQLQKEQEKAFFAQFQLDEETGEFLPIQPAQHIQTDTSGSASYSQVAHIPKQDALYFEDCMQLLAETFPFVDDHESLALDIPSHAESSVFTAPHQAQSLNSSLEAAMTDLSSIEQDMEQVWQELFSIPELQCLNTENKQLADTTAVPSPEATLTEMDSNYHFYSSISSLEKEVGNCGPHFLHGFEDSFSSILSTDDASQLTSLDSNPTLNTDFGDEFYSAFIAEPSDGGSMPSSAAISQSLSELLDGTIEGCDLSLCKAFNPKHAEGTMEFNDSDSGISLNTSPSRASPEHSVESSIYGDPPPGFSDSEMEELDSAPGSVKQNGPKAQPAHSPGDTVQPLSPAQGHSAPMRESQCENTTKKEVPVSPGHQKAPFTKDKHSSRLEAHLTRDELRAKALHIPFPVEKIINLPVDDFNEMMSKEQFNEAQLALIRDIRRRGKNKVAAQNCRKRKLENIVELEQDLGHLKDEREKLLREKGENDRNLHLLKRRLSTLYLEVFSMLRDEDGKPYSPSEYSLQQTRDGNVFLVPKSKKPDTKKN
# RAW264.7 [2] = experiment: Antiinflammatory activity in mouse RAW264.7 cells assessed as inhibition of LPS-induced nitric oxide production at 50 to 100 uM after 24 hrs by Griess method; type: functional; set-up: scale not given: the % may be the effect or the level left
# RAW264.7 [3] = experiment: Antioxidant activity in LPS-stimulated mouse RAW264.7 cells assessed as induction of HO-1 mRNA expression at 100 uM after 4 hrs by RT-PCR analysis; type: functional, cell-based
# RAW264.7 [4] = experiment: Cytotoxicity against mouse RAW264.7 cells at 100 uM after 8 hrs by MTT assay; type: cell-based; conditions: raw264.7, 8 h
# [5] = molecular target: T1, Nuclear factor erythroid 2-related factor 2 (Mus musculus); experiment: Induction of nuclear translocation of Nrf2 in mouse RAW264.7 cells assessed as decrease in cytoplasmic fraction at 50 uM after 1 hr; type: cell-based
# Procedure, shortened: (§1)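 RAW 264.7 macrophages treated with 50 or 100 μM compound for various times (1–4 h window examined). Cytoplasmic and nuclear fractions were separated and probed for Nrf2 by immunoblot. Translocation was scored as loss of cytoplasmic Nrf2 and nuclear accumulation relative to DMSO control.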
# [6] = molecular target: T1, Nuclear factor erythroid 2-related factor 2 (Mus musculus); experiment: Induction of nuclear translocation of Nrf2 in mouse RAW264.7 cells assessed as decrease in cytoplasmic fraction at 100 uM after 1 hr; type: cell-based; procedure, shortened: as §1
# [7] = molecular target: T1, Nuclear factor erythroid 2-related factor 2 (Mus musculus); experiment: Induction of nuclear translocation of Nrf2 in mouse RAW264.7 cells assessed as decrease in cytoplasmic fraction at 100 uM after 1 to 4 hrs; type: cell-based; procedure, shortened: as §1
# [8] = molecular target: T1, Nuclear factor erythroid 2-related factor 2 (Mus musculus); experiment: Induction of Nrf2-mediated HO1 mRNA expression in mouse RAW264.7 cells at 100 uM after 16 to 20 hrs by quantitative RT-PCR analysis relative to control; type: cell-based
# [9] = molecular target: T1, Nuclear factor erythroid 2-related factor 2 (Mus musculus); experiment: Induction of Nrf2-mediated HO1 mRNA expression in mouse RAW264.7 cells at 100 uM after 24 hrs by quantitative RT-PCR analysis relative to control; type: cell-based
# [10] = molecular target: T1, Nuclear factor erythroid 2-related factor 2 (Mus musculus); experiment: Induction of Nrf2-mediated NQO1 mRNA expression in mouse RAW264.7 cells at 100 uM after 16 to 20 hrs by quantitative RT-PCR analysis relative to control; type: cell-based
# [11] = molecular target: T1, Nuclear factor erythroid 2-related factor 2 (Mus musculus); experiment: Induction of Nrf2-mediated NQO1 mRNA expression in mouse RAW264.7 cells at 100 uM after 24 hrs by quantitative RT-PCR analysis relative to control; type: cell-based
# Procedure, shortened: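 RAW 264.7 cells (DMEM, 10% FBS, 37°C, 5% CO2) exposed to 100 μM compound for a series of time points without stated LPS activation. Total RNA isolated, converted to cDNA, and NQO1 quantified by TaqMan real-time RT-PCR using mouse-specific assays. Fold change versus control derived by the ΔΔCt relative quantification method (40 cycles, 95/60 °C).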
# [12] = molecular target: T1, Nuclear factor erythroid 2-related factor 2 (Mus musculus); experiment: Induction of Nrf2-mediated CAT mRNA expression in mouse RAW264.7 cells at 100 uM after 4 to 24 hrs by quantitative RT-PCR analysis relative to control; type: cell-based
# [13] = molecular target: T1, Nuclear factor erythroid 2-related factor 2 (Mus musculus); experiment: Induction of Nrf2-mediated HO1 […] expression in C57BL/6 mouse primary peritoneal macrophages after 48 hrs by immunoblot analysis
# [14] = molecular target: T1, Nuclear factor erythroid 2-related factor 2 (Mus musculus); experiment: Induction of Nrf2-mediated HO1 […] expression in C57BL/6 mouse primary peritoneal macrophages at 10 uM after 48 hrs by immunoblot analysis
# [15] = molecular target: T1, Nuclear factor erythroid 2-related factor 2 (Mus musculus); experiment: Induction of Nrf2-mediated HO1 […] expression in C57BL/6 mouse primary peritoneal macrophages at 50 uM after 48 hrs by immunoblot analysis
# [16] = system: Peritoneal macrophage cell; experiment: Induction of HO1 […] expression in Nrf2-knockout mouse primary peritoneal macrophages at 5 to 100 uM after 48 hrs by immunoblot analysis; type: functional, cell-based
# RAW264.7 [17] = experiment: Antiinflammatory activity in mouse RAW264.7 cells assessed as inhibition of LPS-induced iNOS protein expression at 50 to 100 uM by immunoblot analysis; type: functional, cell-based; conditions: TDE = time-dependent effect
# RAW264.7 [18] = experiment: Antiinflammatory activity in mouse RAW264.7 cells assessed as inhibition of LPS-induced iNOS protein expression after 24 hrs by immunoblot analysis; type: functional, cell-based
# RAW264.7 [19] = experiment: Antioxidant activity in mouse RAW264.7 cells assessed as induction of HO1 expression at 10 to 100 uM by immunoblot analysis; type: functional, cell-based; conditions: TDE = time-dependent effect
# RAW264.7 [20] = experiment: Cytotoxicity against mouse RAW264.7 cells at 1000 uM after 24 hrs by MTT assay; type: cell-based; conditions: raw264.7, 24 h
# RAW264.7 [21] = experiment: Antioxidant activity in LPS-stimulated mouse RAW264.7 cells assessed as induction of HO-1 […] expression after 24 hrs by immunoblot analysis; type: functional, cell-based
# RAW264.7 [22] = experiment: Antioxidant activity in mouse RAW264.7 cells assessed as induction of HO1 expression after 24 hrs by immunoblot analysis
# Mus musculus [23] = experiment: Induction of HO1 […] expression in Nrf2-wild type C57BL/6 mouse liver at 500 mg/kg, ip measured after 8 hrs by immunoblot analysis
# Mus musculus [24] = experiment: Induction of HO1 […] expression in Nrf2-knock out C57BL/6 mouse liver at 500 mg/kg, ip measured after 8 hrs by immunoblot analysis
# RAW264.7 [25] = experiment: Antiinflammatory activity in mouse RAW264.7 cells assessed as inhibition of LPS-induced iNOS protein expression at 100 uM after 4 hrs by immunoblot analysis
smiles,measurement,setting,value
CC1(C)[C@@H](O)CC[C@]2(C)C3=C(CC[C@@H]12)[C@@]1(C)CC[C@@]2(C)CC[C@@](C)(C(=O)O)C[C@H]2[C@]1(C)CC3 [BRYONOLIC ACID],Activity,[1],inactive
same,Activity,RAW264.7 [2],72%
same,Activity,RAW264.7 [3],Active
same,Activity,RAW264.7 [4],Non-toxic
same,Activity,[5],Active
same,Activity,[6],Active
same,Activity,[7],Active
same,Activity,[8],Active
same,Activity,[9],Active
same,Activity,[10],Active
same,Activity,[11],Active
same,Activity,[12],Active
same,Activity,[13],Dose-dependent effect
same,Activity,[14],Active
same,Activity,[15],Active
same,Activity,[16],inactive
same,Activity,RAW264.7 [17],tde
same,Activity,RAW264.7 [18],Dose-dependent effect
same,Activity,RAW264.7 [19],tde
same,Activity,RAW264.7 [20],Toxic
same,Activity,RAW264.7 [21],Dose-dependent effect
same,Activity,RAW264.7 [22],Dose-dependent effect
same,Activity,Mus musculus [23],Active
same,Activity,Mus musculus [24],inactive
same,Activity,RAW264.7 [25],Active
